Activity calls are given as the source filed them.
Experiments:
[1] = AUC in anesthetized C57BL/6J mouse brain at 10 mg/kg, ip administered as single dose measured upto 240 mins in presence of tween-80 by LC-MS/MS analysis; type: ADME, organism-based; set-up: dose 10 mg/kg, time < 4 hr, route intraperitoneal; settings: in vivo, 4 h
How it was run: (§1)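 Male and female mice (C57BL/6J or C57BL/6J x 129 F1), postnatal days 21-28, single i.p. injection at 10 mL/kg in vegetable oil or ethanol–Tween 80–saline (1:1:18). Blood taken by cardiac puncture under isoflurane at time points 15–240 min. Plasma and PBS brain homogenate extracted with ice-cold acetonitrile, diazepam internal standard, quantified by LC-MS/MS. Mean concentrations per time point (n = 3-5); noncompartmental analysis.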

[2] = Cmax in anesthetized C57BL/6J mouse plasma at 10 mg/kg, ip administered as single dose measured upto 240 mins in presence of vegetable oil by LC-MS/MS analysis; type: ADME, organism-based; set-up: dose 10 mg/kg, route intraperitoneal; how it was run: as §1
[3] = Half life in anesthetized C57BL/6J mouse brain at 10 mg/kg, ip administered as single dose measured upto 240 mins in presence of vegetable oil by LC-MS/MS analysis; type: ADME, organism-based; how it was run: as §1
[4] = AUC in anesthetized C57BL/6J mouse plasma at 10 mg/kg, ip administered as single dose measured upto 240 mins in presence of vegetable oil by LC-MS/MS analysis; type: ADME, organism-based; set-up: time < 4 hr, dose 10 mg/kg, route intraperitoneal; how it was run: as §1
[5] = Partition coefficient, log P of compound; type: physicochemical; settings: octanol/water
[6] = AUC in anesthetized C57BL/6J mouse plasma at 10 mg/kg, ip administered as single dose measured upto 240 mins in presence of tween-80 by LC-MS/MS analysis; type: ADME, organism-based; set-up: dose 10 mg/kg, time < 4 hr, route intraperitoneal; how it was run: as §1
[7] = Tmax in anesthetized C57BL/6J mouse brain at 10 mg/kg, ip administered as single dose measured upto 240 mins in presence of vegetable oil by LC-MS/MS analysis; type: ADME, organism-based; how it was run: as §1
[8] = Ratio of drug level in anesthetized C57BL/6J mouse brain to plasma at 5 mg/kg, ip administered as single dose measured upto 240 mins in presence of tween-80 by LC-MS/MS analysis; type: ADME, organism-based; settings: read-out: BPR
[9] = AUC in anesthetized C57BL/6J mouse brain at 10 mg/kg, ip administered as single dose measured upto 240 mins in presence of vegetable oil by LC-MS/MS analysis; type: ADME, organism-based; set-up: dose 10 mg/kg, time < 4 hr, route intraperitoneal; settings: in vivo, 4 h; how it was run: as §1
[10] = Cmax in anesthetized C57BL/6J mouse brain at 10 mg/kg, ip administered as single dose measured upto 240 mins in presence of vegetable oil by LC-MS/MS analysis; type: ADME, organism-based; set-up: dose 10 mg/kg, route intraperitoneal; settings: in vivo, 4 h; how it was run: as §1
[11] = Tmax in anesthetized C57BL/6J mouse plasma at 10 mg/kg, ip administered as single dose measured upto 240 mins by LC-MS/MS analysis; type: ADME, organism-based; how it was run: as §1
[12] = Cmax in anesthetized C57BL/6J mouse plasma at 10 mg/kg, ip administered as single dose measured upto 240 mins by LC-MS/MS analysis; type: ADME, organism-based; set-up: dose 10 mg/kg, route intraperitoneal; how it was run: as §1
[13] = Dissociation constant, pKa of compound; type: physicochemical
[14] = Half life in anesthetized C57BL/6J mouse plasma at 10 mg/kg, ip administered as single dose measured upto 240 mins in presence of vegetable oil by LC-MS/MS analysis; type: ADME, organism-based; how it was run: as §1
[15] = Drug metabolism in brain of anesthetized C57BL/6J mouse at 10 mg/kg, ip by LC-MS/MS analysis; type: ADME, organism-based; settings: in vivo
How it was run: (§2)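 Mice aged 21-28 days postnatal received one i.p. dose (10 mL/kg), and plasma and brain were sampled at 15–240 min. Decarboxylated neutral cannabinoids were measured by LC-MS/MS against known standards, alongside the parent acid.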

Mus musculus = experiment: Anticonvulsant activity against hyperthermia-induced seizure in Scn1aRX/+ mouse model of Dravet syndrome assessed as increase in generalized tonic-clonic seizure temperature threshold at 10 to 30 mg/kg, ip administered as single dose measured by RET-3 rectal probe; type: functional, organism-based
[16] = Tmax in anesthetized C57BL/6J mouse plasma at 10 mg/kg, ip administered as single dose measured upto 240 mins in presence of tween-80 by LC-MS/MS analysis; type: ADME, organism-based; how it was run: as §1
[17] = Drug uptake in plasma of anesthetized C57BL/6J mouse at 10 mg/kg, ip by LC-MS/MS analysis; type: ADME, organism-based; settings: in vivo; how it was run: as §2
[18] = Tmax in anesthetized C57BL/6J mouse brain at 10 mg/kg, ip administered as single dose measured upto 240 mins in presence of tween-80 by LC-MS/MS analysis; type: ADME, organism-based; how it was run: as §1
[19] = Tmax in anesthetized C57BL/6J mouse plasma at 10 mg/kg, ip administered as single dose measured upto 240 mins in presence of vegetable oil by LC-MS/MS analysis; type: ADME, organism-based; how it was run: as §1
[20] = Half life in anesthetized C57BL/6J mouse brain at 10 mg/kg, ip administered as single dose measured upto 240 mins by LC-MS/MS analysis; type: ADME, organism-based; how it was run: as §1
[21] = Cmax in anesthetized C57BL/6J mouse brain at 10 mg/kg, ip administered as single dose measured upto 240 mins by LC-MS/MS analysis; type: ADME, organism-based; set-up: dose 10 mg/kg, route intraperitoneal; settings: in vivo, 4 h; how it was run: as §1
[22] = Tmax in anesthetized C57BL/6J mouse brain at 10 mg/kg, ip administered as single dose measured upto 240 mins by LC-MS/MS analysis; type: ADME, organism-based; how it was run: as §1
[23] = AUC in anesthetized C57BL/6J mouse plasma at 10 mg/kg, ip administered as single dose measured upto 240 mins by LC-MS/MS analysis; type: ADME, organism-based; set-up: time < 4 hr, dose 10 mg/kg, route intraperitoneal; how it was run: as §1
[24] = Half life in anesthetized C57BL/6J mouse brain at 10 mg/kg, ip administered as single dose measured upto 240 mins in presence of tween-80 by LC-MS/MS analysis; type: ADME, organism-based; how it was run: as §1
[25] = AUC in anesthetized C57BL/6J mouse brain at 10 mg/kg, ip administered as single dose measured upto 240 mins by LC-MS/MS analysis; type: ADME, organism-based; set-up: dose 10 mg/kg, time < 4 hr, route intraperitoneal; settings: in vivo, 4 h; how it was run: as §1
[26] = Ratio of drug level in anesthetized C57BL/6J mouse brain to plasma at 10 mg/kg, ip administered as single dose measured upto 240 mins by LC-MS/MS analysis; type: ADME, organism-based; settings: read-out: BPR; how it was run: as §1
[27] = Half life in anesthetized C57BL/6J mouse plasma at 10 mg/kg, ip administered as single dose measured upto 240 mins by LC-MS/MS analysis; type: ADME, organism-based; how it was run: as §1
[28] = Cmax in anesthetized C57BL/6J mouse plasma at 10 mg/kg, ip administered as single dose measured upto 240 mins in presence of tween-80 by LC-MS/MS analysis; type: ADME, organism-based; set-up: dose 10 mg/kg, route intraperitoneal; how it was run: as §1
[29] = Half life in anesthetized C57BL/6J mouse plasma at 10 mg/kg, ip administered as single dose measured upto 240 mins in presence of tween-80 by LC-MS/MS analysis; type: ADME, organism-based; how it was run: as §1
[30] = Ratio of drug level in anesthetized C57BL/6J mouse brain to plasma at 5 mg/kg, ip administered as single dose measured upto 240 mins in presence of vegetable oil by LC-MS/MS analysis; type: ADME, organism-based; settings: read-out: BPR
[31] = Cmax in anesthetized C57BL/6J mouse brain at 10 mg/kg, ip administered as single dose measured upto 240 mins in presence of tween-80 by LC-MS/MS analysis; type: ADME, organism-based; set-up: dose 10 mg/kg, route intraperitoneal; settings: in vivo, 4 h; how it was run: as §1
[32] = Drug metabolism in plasma of anesthetized C57BL/6J mouse assessed as decrease in decarboxylation of parent compound at 10 mg/kg, ip by LC-MS/MS analysis; type: ADME, organism-based; settings: in vivo; how it was run: as §2
[33] = Drug metabolism in brain of anesthetized C57BL/6J mouse assessed as decrease in decarboxylation of parent compound at 10 mg/kg, ip by LC-MS/MS analysis; type: ADME, organism-based; settings: in vivo; how it was run: as §2
[34] = Drug uptake in plasma of anesthetized C57BL/6J mouse assessed as purity of compound at 10 mg/kg, ip by LC-MS/MS analysis; type: ADME, organism-based; settings: in vivo; how it was run: as §2
[35] = Cmax in anesthetized C57BL/6J mouse brain at 5 mg/kg, ip administered as single dose measured upto 240 mins by LC-MS/MS analysis; type: ADME, organism-based; set-up: dose 5 mg/kg, route intraperitoneal; settings: in vivo, 4 h, BLD = below limit of detection; how it was run: as §1
[36] = Cmax in anesthetized C57BL/6J mouse plasma at 5 mg/kg, ip administered as single dose measured upto 240 mins by LC-MS/MS analysis; type: ADME, organism-based; set-up: dose 5 mg/kg, route intraperitoneal; how it was run: as §1
[37] = Half life in anesthetized C57BL/6J mouse plasma at 5 mg/kg, ip administered as single dose measured upto 240 mins by LC-MS/MS analysis; type: ADME, organism-based; how it was run: as §1
[38] = AUC in anesthetized C57BL/6J mouse plasma at 5 mg/kg, ip administered as single dose measured upto 240 mins by LC-MS/MS analysis; type: ADME, organism-based; set-up: dose 5 mg/kg, time < 4 hr, route intraperitoneal; how it was run: as §1
[39] = Drug metabolism in brain of anesthetized C57BL/6J mouse assessed as decrease in decarboxylation of parent compound at 5 mg/kg, ip by LC-MS/MS analysis; type: ADME, organism-based; settings: in vivo; how it was run: as §2
[40] = Tmax in anesthetized C57BL/6J mouse plasma at 5 mg/kg, ip administered as single dose measured upto 240 mins by LC-MS/MS analysis; type: ADME, organism-based; how it was run: as §1
[41] = Drug metabolism in plasma of anesthetized C57BL/6J mouse assessed as decrease in decarboxylation of parent compound at 5 mg/kg, ip by LC-MS/MS analysis; type: ADME, organism-based; settings: in vivo; how it was run: as §2

| SMILES | logP [5] | Tmax [11] [min] | Cmax [12] [ng/mL] | pKa [13] | Drug metabolism [15] | Drug uptake [17] [%] | half-life [20] [min] | Cmax [21] [ng/mg] | Tmax [22] [min] | AUC at 4 h [23] [ng·h/mL] | AUC [25] [µg·min/g] | Kp at 4 h [26] | half-life [27] [min] | also measured |
| --- | --- | --- | --- | --- | --- | --- | --- | --- | --- | --- | --- | --- | --- | --- |
| C=C(C)[C@@H]1CCC(C)=C[C@H]1c1c(O)cc(CCCCC)c(C(=O)O)c1O [CANNABIDIOLIC ACID] | 6.63 | 30 | 29600 | 2.91 | Metabolite_Notdetected | 0.5 | 41 | 2 | 45 | 78300 | 183 | 0.04 | 92 | AUC [1]: 1142 ng·min/g; Cmax [2]: 29600 ng/mL; half-life [3]: 41 min; AUC at 4 h [4]: 78300 ng·h/mL; AUC at 4 h [6]: 9970 ng·h/mL; Tmax [7]: 45 min; Kp at 4 h [8]: 1.9; AUC [9]: 183 ng·min/g; Cmax [10]: 2 ng/mg; half-life [14]: 92 min; Activity (Mus musculus): Active; Tmax [16]: 15 min; Tmax [18]: 30 min; Tmax [19]: 30 min; half-life [24]: 67 min; Cmax [28]: 17600 ng/mL; half-life [29]: 55 min; Kp at 4 h [30]: 0.04; Cmax [31]: 13.2 ng/mg |
| CCCCCc1cc(O)c(C/C=C(\C)CCC=C(C)C)c(O)c1C(=O)O [CANNABIGEROLIC ACID] | 7.35 | 45 | 63500 | 2.92 |  |  | 31 | 2.3 | 30 | 99300 | 94 | 0.02 | 62 | Drug metabolism [32]: Metabolite_Notdetected; Drug metabolism [33]: Metabolite_Notdetected |
| CCCc1cc(O)c(C/C=C(\C)CCC=C(C)C)c(O)c1C(=O)O | 6.46 | 15 | 34400 | 2.92 | Metabolite_Notdetected | 0.2 | 29 | 3.8 | 90 | 199000 |  | 0.04 | 204 | Drug uptake [34]: 97% |
| CCCCCc1cc2c(c(O)c1C(=O)O)C=CC(C)(CCC=C(C)C)O2 (configuration not stated) | 6.91 |  |  | 2.87 |  |  |  |  |  |  |  |  |  | Cmax [35]: Bld; Cmax [36]: 3300 ng/mL; half-life [37]: 24 min; AUC at 4 h [38]: 2880 ng·h/mL; Drug metabolism [39]: Metabolite_Notdetected; Tmax [40]: 30 min; Drug metabolism [41]: Metabolite_Notdetected |
